The values below come from ChEMBL document CHEMBL1142894, “Preparation of 5-aryl-3-alkylthio-l,2,4-triazoles and corresponding sulfones with antiinflammatory-analgesic activity” (Bioorg Med Chem, 2007).

SMILES strings stand for the structures.

Assay type in all cases: functional
Assay [1] concerns Mus musculus. The assay is described as follows: Inhibition of carrageenan-induced paw edema in Swiss albino mouse at 10 mg/kg, po after 360 mins relative to control. The conditions noted are these: 6 h. The method in brief:
(§1)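 Oral dosing in 0.5% CMC; vehicle to controls. Then carrageenan (0.5 mg/25 ll, freshly suspended in 154 mM saline) injected into the right hind paw subplantar tissue; saline into the left paw. Right-left footpad thickness difference measured by dial gauge calliper every 90 min over 6 h. Inhibition % is relative to vehicle control. n = 6; mean ± SEM.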
Background: In the carrageenan paw model, swelling and tenderness develop within hours.

Assay [2] has as its system Mus musculus. Put plainly: Inhibition of carrageenan-induced paw edema in Swiss albino mouse at 10 mg/kg, po after 270 mins relative to control. Conditions: 4.5 h. The method in brief:
as §1

Assay [3] deals with Mus musculus. Put plainly: Inhibition of carrageenan-induced paw edema in Swiss albino mouse at 10 mg/kg, po after 180 mins relative to control. Conditions: 3 h. The method in brief: as §1
In assay [4] the test system is Mus musculus. The assay is described as follows: Inhibition of carrageenan-induced paw edema in Swiss albino mouse at 10 mg/kg, po after 90 mins relative to control. The conditions noted are these: 1.5 h. The method in brief:
as §1

The test system of assay [5] is Mus musculus. The assay is described as follows: Inhibition of carrageenan-induced paw edema in Swiss albino mouse at 100 mg/kg, po after 360 mins relative to control. Conditions: 6 h. The method in brief: as §1
The subject of assay [6] is Mus musculus. Put plainly: Antiinflammatory activity against carrageenan-induced paw edema in Swiss albino mouse assessed as swelling thickness at 100 mg/kg, po after 360 mins. The method in brief: as §1
Assay [7] deals with Mus musculus. The assay is described as follows: Antiinflammatory activity against carrageenan-induced paw edema in Swiss albino mouse assessed as swelling thickness at 100 mg/kg, po after 90 mins. The method in brief: as §1
In assay [8] the test system is Mus musculus. Put plainly: Inhibition of carrageenan-induced paw edema in Swiss albino mouse at 100 mg/kg, po after 90 mins relative to control. Conditions: 1.5 h. The method in brief:
as §1

Assay [9] relates to Mus musculus. The assay is described as follows: Antiinflammatory activity against carrageenan-induced paw edema in Swiss albino mouse assessed as swelling thickness at 100 mg/kg, po after 270 mins. The method in brief: as §1
Assay [10] relates to Mus musculus. Put plainly: Antiinflammatory activity against carrageenan-induced paw edema in Swiss albino mouse assessed as swelling thickness at 100 mg/kg, po after 180 mins. The method in brief:
as §1

Assay [11] deals with Mus musculus. Put plainly: Antiinflammatory activity against carrageenan-induced paw edema in Swiss albino mouse assessed as swelling thickness at 10 mg/kg, po after 270 mins. The method in brief:
as §1

Assay [12] concerns Mus musculus. Put plainly: Inhibition of carrageenan-induced paw edema in Swiss albino mouse at 100 mg/kg, po after 180 mins relative to control. Conditions: 3 h. The method in brief: as §1
In assay [13] the test system is Mus musculus. Put plainly: Inhibition of carrageenan-induced paw edema in Swiss albino mouse at 100 mg/kg, po after 270 mins relative to control. The conditions noted are these: 4.5 h. The method in brief: as §1
Assay [14] relates to Mus musculus. Put plainly: Antiinflammatory activity against carrageenan-induced paw edema in Swiss albino mouse assessed as swelling thickness at 10 mg/kg, po after 180 mins. The method in brief: as §1
The test system of assay [15] is Mus musculus. Put plainly: Antiinflammatory activity against carrageenan-induced paw edema in Swiss albino mouse assessed as swelling thickness at 10 mg/kg, po after 360 mins. The method in brief:
as §1

For assay [16], the system named is Mus musculus. Put plainly: Antiinflammatory activity against carrageenan-induced paw edema in Swiss albino mouse assessed as swelling thickness at 10 mg/kg, po after 90 mins. The method in brief:
as §1

As usually defined, the inhibition in vivo is the drop in the measured response relative to a control, in per cent. High values mean a response far below the control, low ones a response near the control. Turning to `COc1ccc2c(c1)c(CC(=O)O)c(C)n2C(=O)c1ccc(Cl)cc1` [INDOMETHACIN], the inhibition in vivo at 10 mg/kg in the assay with Mus musculus [1] turned out to be 44.2%; with Mus musculus [2], 42.1%; in the assay on Mus musculus [3] it was 34.2%; in the assay with Mus musculus [4], 35.2%. The inhibition in vivo at 100 mg/kg stood at 42.3% in the assay on Mus musculus [5], 28.8% in the assay on Mus musculus [8], 32.4% in the assay on Mus musculus [12] and 37.9% in the assay on Mus musculus [13]. In addition, the Activity with Mus musculus [6] is 39.7 10^-2mm; in the assay on Mus musculus [7], 31.9 10^-2mm; with Mus musculus [9] it was 36.5 10^-2mm; in the assay on Mus musculus [10] it was 34.8 10^-2mm; in the assay with Mus musculus [11] it was 37.5 10^-2mm; with Mus musculus [14] it was 39.1 10^-2mm. The values for the Activity with Mus musculus [15] and in the assay with Mus musculus [16] were 40.2 10^-2mm and 34.5 10^-2mm, respectively.
